The source of these data is ChEMBL document CHEMBL1131034, “Synthesis and pharmacological characterization of novel 6-fluorochroman derivatives as potential 5-HT1A receptor antagonists” (J Med Chem, 1998).

The target of test [1] is T1, Adrenergic receptor alpha-1 (Rattus norvegicus, UniProt P15823+P23944+P43140).
T1 sequence (P15823 whole entry): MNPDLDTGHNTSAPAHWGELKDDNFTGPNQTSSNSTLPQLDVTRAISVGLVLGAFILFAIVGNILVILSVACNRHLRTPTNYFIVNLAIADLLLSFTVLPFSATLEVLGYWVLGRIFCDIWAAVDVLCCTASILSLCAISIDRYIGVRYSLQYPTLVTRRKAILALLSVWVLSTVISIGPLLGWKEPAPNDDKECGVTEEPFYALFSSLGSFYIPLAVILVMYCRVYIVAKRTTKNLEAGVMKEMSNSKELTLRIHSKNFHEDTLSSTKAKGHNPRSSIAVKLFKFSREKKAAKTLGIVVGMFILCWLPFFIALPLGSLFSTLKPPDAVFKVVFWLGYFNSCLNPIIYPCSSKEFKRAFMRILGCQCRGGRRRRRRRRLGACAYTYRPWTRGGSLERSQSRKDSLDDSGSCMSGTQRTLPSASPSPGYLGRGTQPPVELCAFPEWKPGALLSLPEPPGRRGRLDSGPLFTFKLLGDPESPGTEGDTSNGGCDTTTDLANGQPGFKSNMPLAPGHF
T1 sequence (P23944 whole entry): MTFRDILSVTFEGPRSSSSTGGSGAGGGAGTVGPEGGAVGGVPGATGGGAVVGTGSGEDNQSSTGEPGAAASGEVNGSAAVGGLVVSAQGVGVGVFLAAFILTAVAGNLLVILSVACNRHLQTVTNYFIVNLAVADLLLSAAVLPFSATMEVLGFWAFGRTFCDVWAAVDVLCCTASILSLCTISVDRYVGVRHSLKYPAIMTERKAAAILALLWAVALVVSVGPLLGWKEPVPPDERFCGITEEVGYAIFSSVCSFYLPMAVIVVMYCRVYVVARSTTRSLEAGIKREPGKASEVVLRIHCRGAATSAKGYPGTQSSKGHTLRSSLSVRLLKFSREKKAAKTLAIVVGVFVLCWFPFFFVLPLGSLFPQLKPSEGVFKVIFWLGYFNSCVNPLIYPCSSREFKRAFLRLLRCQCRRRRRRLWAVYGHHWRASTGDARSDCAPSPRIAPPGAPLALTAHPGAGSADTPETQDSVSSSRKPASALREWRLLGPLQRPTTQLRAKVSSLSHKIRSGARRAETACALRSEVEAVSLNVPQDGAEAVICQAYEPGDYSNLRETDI
T1 sequence (P43140 whole entry): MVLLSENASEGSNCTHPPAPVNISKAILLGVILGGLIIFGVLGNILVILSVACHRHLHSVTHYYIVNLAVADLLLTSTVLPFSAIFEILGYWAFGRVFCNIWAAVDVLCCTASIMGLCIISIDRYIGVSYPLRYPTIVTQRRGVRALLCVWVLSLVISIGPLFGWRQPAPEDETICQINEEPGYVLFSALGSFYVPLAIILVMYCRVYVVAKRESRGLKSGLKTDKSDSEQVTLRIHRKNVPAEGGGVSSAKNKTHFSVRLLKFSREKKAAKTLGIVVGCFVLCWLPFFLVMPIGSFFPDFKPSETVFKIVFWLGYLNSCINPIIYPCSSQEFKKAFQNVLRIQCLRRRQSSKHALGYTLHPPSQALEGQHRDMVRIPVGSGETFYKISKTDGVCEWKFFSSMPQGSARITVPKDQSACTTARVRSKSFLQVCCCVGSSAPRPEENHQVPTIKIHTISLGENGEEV
Briefly: Binding affinity against alpha-1 adrenergic receptor on rat cortex using [3H]-prazosin as radioligand. The format is tissue-based, Brain.

Test [2] concerns Rattus norvegicus. Briefly: In vivo antagonist activity was measured as flat body posture (FBP) in a behavioral response test in reserpinized rats at 1 mg/kg(sc) dose. The format is functional. The essentials: (§1)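 Male Wistar rats given reserpine 18 h before use. Test compound or vehicle given 15 min before 8-OH-DPAT (0.25 mg/kg sc). Starting 3 min after agonist, forepaw treading and flat body posture scored every 3 min for 15 min on a ranked intensity scale. Doses expressed as free base. Mean ± SEM; Mann–Whitney U-test against vehicle control.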

Test [3] has as its system Rattus norvegicus. Briefly: In vivo antagonist activity was measured as flat body posture (FBP) in a behavioral response test in reserpinized rats at 3 mg/kg(sc) dose. The format is functional. The method in brief: as §1
The target in test [4] is T2, 5-hydroxytryptamine receptor 1A (Rattus norvegicus, UniProt P19327).
T2 sequence (P19327 whole entry): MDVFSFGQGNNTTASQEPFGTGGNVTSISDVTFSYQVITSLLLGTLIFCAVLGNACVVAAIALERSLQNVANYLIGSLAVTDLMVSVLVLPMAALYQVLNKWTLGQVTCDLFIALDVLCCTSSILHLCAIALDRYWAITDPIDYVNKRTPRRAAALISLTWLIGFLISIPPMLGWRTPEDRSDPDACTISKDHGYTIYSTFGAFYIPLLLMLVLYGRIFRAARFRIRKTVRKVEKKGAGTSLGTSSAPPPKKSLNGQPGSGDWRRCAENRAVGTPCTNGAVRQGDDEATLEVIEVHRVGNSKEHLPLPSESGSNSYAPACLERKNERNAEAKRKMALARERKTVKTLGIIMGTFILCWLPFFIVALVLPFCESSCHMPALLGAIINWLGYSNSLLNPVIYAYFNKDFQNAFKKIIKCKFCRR
Briefly: Binding affinity against 5-hydroxytryptamine 1A receptor on rat hippocampus using [3H]8-OH-DPAT as radioligand. Format: tissue-based.

Test [5] has as its system Rattus norvegicus. The experiment in a line: In vivo antagonist activity was measured as flat body posture (FBP) in a behavioral response test in reserpinized rats upon subcutaneous administration. The format is functional. The essentials: as §1
Test [6] in a line: Binding affinity (Ki) ratio of D2 receptor of rat striatum and 5-HT1A receptor of rat hippocampus. The format is tissue-based.
Test [7] has as its target Serotonin 1a (5-HT1a) receptor/Adrenergic receptor alpha-1 (Rattus norvegicus) (UniProt P15823+P23944+P43140+P19327). The experiment in a line: Selectivity for 5-HT1A receptor of rat hippocampus and alpha-1 adrenergic receptor of rat cortex. The format is tissue-based.
The subject of test [8] is Rattus norvegicus. The experiment in a line: In vivo antagonist activity was measured as forepaw treading(FT) in a behavioral response test in reserpinized rats at 1 mg/kg(sc) dose. The format is functional. The essentials: as §1
For test [9], the system named is Rattus norvegicus. The experiment in a line: In vivo antagonist activity was measured as forepaw treading(FT) in a behavioral response test in reserpinized rats at 3 mg/kg(sc) dose. The format is functional. The essentials: as §1
The target of test [10] is T3, 5-hydroxytryptamine receptor 1A (Homo sapiens) (UniProt P08908).
T3 sequence (whole entry): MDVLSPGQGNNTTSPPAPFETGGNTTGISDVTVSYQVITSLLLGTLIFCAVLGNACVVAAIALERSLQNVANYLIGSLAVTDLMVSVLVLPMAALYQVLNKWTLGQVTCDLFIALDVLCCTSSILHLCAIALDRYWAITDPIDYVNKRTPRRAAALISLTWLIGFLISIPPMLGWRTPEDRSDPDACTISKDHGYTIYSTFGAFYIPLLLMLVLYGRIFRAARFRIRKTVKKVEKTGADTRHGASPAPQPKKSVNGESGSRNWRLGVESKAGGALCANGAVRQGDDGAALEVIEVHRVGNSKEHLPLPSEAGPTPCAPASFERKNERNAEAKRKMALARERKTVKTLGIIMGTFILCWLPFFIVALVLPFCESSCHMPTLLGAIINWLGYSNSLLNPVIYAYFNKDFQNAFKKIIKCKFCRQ
The experiment in a line: Antagonist activity against CHO cells expressing the human 5-hydroxytryptamine 1A receptor in a forskolin stimulated adenylate cyclase (FSC) assay. The format is functional, cell-based.

Test [11] relates to Rattus norvegicus. Briefly: In vivo antagonist activity was measured as forepaw treading(FT) in a behavioral response test in reserpinized rats upon subcutaneous administration. Format: functional. The method in brief:
as §1

Test [12] concerns the target D(2) dopamine receptor (Rattus norvegicus, UniProt P61169). The experiment in a line: Binding affinity against dopamine receptor D2 on rat striatum using [3H]spiperone as radioligand. The format is tissue-based.

D(2) dopamine receptor, sequence (P61169 whole entry): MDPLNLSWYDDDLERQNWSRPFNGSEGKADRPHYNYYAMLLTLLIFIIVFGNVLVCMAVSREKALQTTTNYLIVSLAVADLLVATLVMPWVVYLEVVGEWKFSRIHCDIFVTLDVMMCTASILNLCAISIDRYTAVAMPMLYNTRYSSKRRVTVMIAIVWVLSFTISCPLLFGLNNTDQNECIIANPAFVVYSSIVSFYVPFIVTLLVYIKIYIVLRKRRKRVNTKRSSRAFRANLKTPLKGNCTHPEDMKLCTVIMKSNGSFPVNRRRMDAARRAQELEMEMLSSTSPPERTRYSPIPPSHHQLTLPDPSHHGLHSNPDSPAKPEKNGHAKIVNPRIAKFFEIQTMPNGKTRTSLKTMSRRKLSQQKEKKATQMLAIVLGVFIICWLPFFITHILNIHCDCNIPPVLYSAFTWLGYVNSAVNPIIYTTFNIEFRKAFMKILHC

Consider `O=C1CCOc2c(OCCNCCCCc3ccc4c(c3)CCO4)cc(F)cc21`, for which the Ki is 169 nM in [1], 4.19 nM in test [4] and 49.6 nM in [12]. For the same compound, the Behavior score in test [2] was 6.8; in test [3], 3.8; in [5], 12.3; in [8], 4; in test [9], 1.2; in [11], 10.1. Besides, the Ratio in test [6] turned out to be 12. Moreover, the Selectivity in test [7] came out at 40. For the same compound, in [10], the FSC recovery was 68%.
Regarding `COc1ccc(CCCCNCCOc2cc(F)cc3c2OCC=C3)cc1`, the Ki in test [1] turned out to be 8.31 nM; in test [4], 0.159 nM; in test [12], 0.288 nM. In addition, the Behavior score in test [2] was 3.7; in test [3], 2.8; in test [5] it was 11.8; in test [8], 1.3; in test [9], 0; in test [11], 11.8. Further, the Ratio in test [6] is 1.8. This compound also registered a Selectivity in test [7] of 52. The FSC recovery in test [10] is 109%.
Regarding `COc1ccc(CCCCNCCOc2cc(F)cc3c2OCCC3)cc1`, the Behavior score in test [2] stood at 3.8; in test [3] it was 3; in test [5], 11.5; in test [8], 1.8; in [9] it was 0.5; in [11], 8.8. Also, the Ratio in test [6] was found to be 1.2. The same compound displayed a Selectivity in test [7] of 12. The compound further yielded an FSC recovery in [10] of 121%.
Regarding `COc1ccc(CCCCNCCOc2cc(F)cc3c2OCCC3O)cc1` (stereo in doubt; 34), the results for the inhibition constant (Ki) in test [1], in [4] and in [12] were 10.4 nM, 0.716 nM and 0.724 nM, respectively. Further, the Behavior score in test [2] came out at 6.8; in test [3], 4; in [5], 12.4; in [8], 3.3; in test [9], 1.8; in test [11] it was 8.6.
Regarding `CCOc1ccc(CCCCNCCOc2cc(F)cc3c2OCCC3=O)cc1`, the inhibition constant (Ki) worked out at 663 nM in [1], 18 nM in test [4] and 55.1 nM in [12]. Moreover, the Ratio in [6] amounted to 3.1. For the same compound, in test [7], the Selectivity stood at 37. The same compound displayed an FSC recovery in test [10] of 52%.
As for `COc1cccc(CCCCNCCOc2cc(F)cc3c2OCCC3=O)c1`, the Ki was found to be 249 nM in [1], 43.4 nM in test [4] and 111 nM in [12]. Moreover, the Ratio in [6] came out at 2.6. The compound also yielded a Selectivity in test [7] of 5.7. In addition, the FSC recovery in test [10] came out at 3%.
Consider `CCCN(CCCCc1ccc2c(c1)OCO2)CCOc1cc(F)cc2c1OCCC2=O`, for which the results for the inhibition constant (Ki) in test [1], in test [4] and in test [12] were 734 nM, 69 nM and 1540 nM, respectively. In [6], the Ratio was 22. Besides, the Selectivity in test [7] came out at 11. In test [10], this compound yielded an FSC recovery of 6%.
On to `COc1ccc(CCNCCOc2cc(F)cc3c2OC(C)CC3)cc1` (stereo not given), for which the Ki in test [1] worked out at 2.73 nM; in test [4], 0.188 nM; in [12], 8.13 nM. Besides, the Ratio in test [6] stood at 43. In [7], this compound showed a Selectivity of 15. This compound also yielded an FSC recovery in [10] of 12%.
For `O=C1CCOc2c(OCCNCCCCc3ccc4c(c3)OCCO4)cc(F)cc21`, the Ki in test [1] was found to be 303 nM; in test [4], 2.6 nM; in [12], 25.1 nM. In addition, the Behavior score in test [3] came to 8.5; in test [5], 11; in test [9], 5.8; in test [11], 7.7. Besides, the Ratio in test [6] was determined as 9.7. In addition, in [7], the Selectivity was determined as 120. Moreover, in [10], the FSC recovery was 65%.
`COc1ccc(CCNCCOc2cc(F)cc3c2OCCC3=O)cc1`: the figures for the Ki in test [1], in test [4] and in test [12] were 317 nM, 4.04 nM and 38 nM, respectively. Also, in test [6], the Ratio was 9.4. In test [7], this compound registered a Selectivity of 78. The FSC recovery in [10] is 9%.
Take `COc1ccc(CCCCCNCCOc2cc(F)cc3c2OC(C)CC3)cc1` (stereo not given): the inhibition constant Ki in test [1] came to 19.1 nM; in test [4], 7.33 nM; in test [12], 3.02 nM. The Ratio in [6] was determined as 0.41. For the same compound, in test [7], the Selectivity stood at 2.6. In [10], this compound had an FSC recovery of 59%.
For `CN(C)c1ccc(CCCCNCCOc2cc(F)cc3c2OCCC3=O)cc1`, the Ki in [1] came out at 574 nM; in [4] it was 28.3 nM; in test [12] it was 34.6 nM. For the same compound, in test [6], the Ratio is 1.2. The Selectivity in [7] worked out at 20. In [10], this compound gave an FSC recovery of 37%.
Regarding `O=C1CCOc2c(OCCNCCCCc3ccc(Cl)cc3)cc(F)cc21`, the values for the inhibition constant (Ki) in test [1], in [4] and in [12] were 98.9 nM, 19 nM and 32.3 nM, respectively. Besides, the Ratio in test [6] was 1.7. The Selectivity in test [7] turned out to be 5.2. This compound came in with an FSC recovery in test [10] of 30%.
